In ChEMBL document CHEMBL2424550, “Discovery of cyclic sulfoxide hydroxyethylamines as potent and selective β-site APP-cleaving enzyme 1 (BACE1) inhibitors: structure based design and in vivo reduction of amyloid β-peptides” (Bioorg Med Chem Lett, 2013):

system: Brain; experiment: Drug level in APP51/16 transgenic female mouse brain at 100 umol/kg, po after 4 hrs; type: ADME, organism-based; details: in vivo
Summary of the method: (§1)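 APP51/16 transgenic mice received an oral suspension in water with 2% cremophor. Parent inhibitor measured 4 h post-dose in blood (nmol/mL) and brain (nmol/g).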

First: [2H]C([2H])(N[C@H]1C[S@+]([O-])C[C@@H](Cc2cc(F)c(N)c(O[C@H](COC)C(F)(F)F)c2)[C@@H]1O)c1cccc(C(C)C)c1
Second: COC[C@@H](Oc1cc(C[C@@H]2C[S@@+]([O-])C[C@H](NCc3cccc(C(C)C)c3)[C@H]2O)cc(F)c1N)C(F)(F)F
The Drug uptake of the first is higher: 0.3 nmol/g for the first, 0.2 nmol/g for the second.

For COC[C@@H](Oc1cc(C[C@@H]2C[S@@+]([O-])C[C@H](N[C@H](C)c3cccc(C(C)(C)C)c3)[C@H]2O)cc(F)c1N)C(F)(F)F, the Drug uptake was 0.7 nmol/g.

system: Brain; experiment: Drug level in APP51/16 transgenic male mouse brain at 60 umol/kg, po after 4 hrs; type: ADME, organism-based; details: in vivo
Summary of the method: (§2)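 Inhibitor given orally to APP51/16 transgenic mice as a suspension in water with 2% cremophor; ritonavir (12.5 mg/kg po, 0.5 h before inhibitor) where noted. Blood concentration (nmol/mL) and brain concentration (nmol/g) determined 4 h after dosing.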

[2H]C([2H])(N[C@H]1C[S@+]([O-])C[C@@H](Cc2cc(F)c(N)c(O[C@H](COC)C(F)(F)F)c2)[C@@H]1O)c1cccc(C(C)(C)C)c1 and COC[C@@H](Oc1cc(C[C@@H]2C[S@@+]([O-])C[C@H](NCc3cccc(C(C)(C)C)c3)[C@H]2O)cc(F)c1N)C(F)(F)F are the same in Drug uptake: 0.1 nmol/g for the first, 0.1 nmol/g for the second.

system: Brain; experiment: Drug level in APP51/16 transgenic male mouse brain at 100 umol/kg, po after 4 hrs; type: ADME, organism-based; details: in vivo; summary of the method: as §2

COC[C@@H](Oc1cc(C[C@@H]2C[S@@+]([O-])C[C@H](NCc3cccc(C(C)(C)C)c3)[C@H]2O)cc(F)c1N)C(F)(F)F showed a Drug uptake of 0.2 nmol/g.

system: Brain; experiment: Drug level in APP51/16 transgenic male mouse brain at 180 umol/kg, po after 4 hrs; type: ADME, organism-based; details: in vivo; summary of the method: as §2

Molecule COC[C@@H](Oc1cc(C[C@@H]2C[S@@+]([O-])C[C@H](NCc3cccc(C(C)(C)C)c3)[C@H]2O)cc(F)c1N)C(F)(F)F has a Drug uptake of 0.7 nmol/g.

system: not listed separately; experiment: Drug level in APP51/16 transgenic female mouse blood at 100 umol/kg, po after 4 hrs; type: ADME, organism-based; details: whole blood, read-out: Drug uptake; summary of the method: as §1

[2H]C([2H])(N[C@H]1C[S@+]([O-])C[C@@H](Cc2cc(F)c(N)c(O[C@H](COC)C(F)(F)F)c2)[C@@H]1O)c1cccc(C(C)C)c1 and COC[C@@H](Oc1cc(C[C@@H]2C[S@@+]([O-])C[C@H](NCc3cccc(C(C)C)c3)[C@H]2O)cc(F)c1N)C(F)(F)F are within 1.5-fold of each other in concentration at 4 h: 1500 nM for the first, 1600 nM for the second.

With COC[C@@H](Oc1cc(C[C@@H]2C[S@@+]([O-])C[C@H](N[C@H](C)c3cccc(C(C)(C)C)c3)[C@H]2O)cc(F)c1N)C(F)(F)F the concentration at 4 h was 5400 nM.

system: not listed separately; experiment: Drug level in APP51/16 transgenic male mouse blood at 100 umol/kg, po after 4 hrs; type: ADME, organism-based; details: whole blood, read-out: Drug uptake; summary of the method: as §2

Molecule COC[C@@H](Oc1cc(C[C@@H]2C[S@@+]([O-])C[C@H](NCc3cccc(C(C)(C)C)c3)[C@H]2O)cc(F)c1N)C(F)(F)F has a concentration at 4 h of 1000 nM.

system: not listed separately; experiment: Drug level in APP51/16 transgenic male mouse blood at 60 umol/kg, po after 4 hrs; type: ADME, organism-based; details: whole blood, read-out: Drug uptake; summary of the method: as §2

[2H]C([2H])(N[C@H]1C[S@+]([O-])C[C@@H](Cc2cc(F)c(N)c(O[C@H](COC)C(F)(F)F)c2)[C@@H]1O)c1cccc(C(C)(C)C)c1 and COC[C@@H](Oc1cc(C[C@@H]2C[S@@+]([O-])C[C@H](NCc3cccc(C(C)(C)C)c3)[C@H]2O)cc(F)c1N)C(F)(F)F are within 1.5-fold of each other in concentration at 4 h: 400 nM for the first, 300 nM for the second.

system: not listed separately; experiment: Drug level in APP51/16 transgenic male mouse blood at 180 umol/kg, po after 4 hrs; type: ADME, organism-based; details: whole blood, read-out: Drug uptake; summary of the method: as §2

In the case of COC[C@@H](Oc1cc(C[C@@H]2C[S@@+]([O-])C[C@H](NCc3cccc(C(C)(C)C)c3)[C@H]2O)cc(F)c1N)C(F)(F)F, the concentration at 4 h is reported as 3800 nM.

system: not listed separately; experiment: Clearance in mouse liver microsomes; type: ADME, Microsome; details: read-out: CLH
Summary of the method: (§3)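 Compounds incubated at 37 °C with human or mouse liver microsomes.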

[2H]C([2H])(N[C@H]1C[S@+]([O-])C[C@@H](Cc2cc(F)c(N)c(O[C@H](COC)C(F)(F)F)c2)[C@@H]1O)c1cccc(C(C)C)c1 and COC[C@@H](Oc1cc(C[C@@H]2C[S@@+]([O-])C[C@H](NCc3cccc(C(C)C)c3)[C@H]2O)cc(F)c1N)C(F)(F)F are within 1.5-fold of each other in microsomal CLint: 660 µL/min/mg for the first, 550 µL/min/mg for the second.

[2H]C([2H])(N[C@H]1C[S@+]([O-])C[C@@H](Cc2cc(F)c(N)c(O[C@H](COC)C(F)(F)F)c2)[C@@H]1O)c1cccc(C(C)(C)C)c1 and COC[C@@H](Oc1cc(C[C@@H]2C[S@@+]([O-])C[C@H](NCc3cccc(C(C)(C)C)c3)[C@H]2O)cc(F)c1N)C(F)(F)F are within 1.5-fold of each other in microsomal CLint: 530 µL/min/mg for the first, 480 µL/min/mg for the second.

COC[C@@H](Oc1cc(C[C@@H]2C[S@@+]([O-])C[C@H](N[C@H](C)c3cccc(C(C)(C)C)c3)[C@H]2O)cc(F)c1N)C(F)(F)F gave a microsomal CLint of 730 µL/min/mg.

system: not listed separately; experiment: Clearance in human liver microsomes; type: ADME, Microsome; details: read-out: CLH; summary of the method: as §3

[2H]C([2H])(N[C@H]1C[S@+]([O-])C[C@@H](Cc2cc(F)c(N)c(O[C@H](COC)C(F)(F)F)c2)[C@@H]1O)c1cccc(C(C)C)c1 and COC[C@@H](Oc1cc(C[C@@H]2C[S@@+]([O-])C[C@H](NCc3cccc(C(C)C)c3)[C@H]2O)cc(F)c1N)C(F)(F)F are within 1.5-fold of each other in microsomal CLint: 600 µL/min/mg for the first, 690 µL/min/mg for the second.

[2H]C([2H])(N[C@H]1C[S@+]([O-])C[C@@H](Cc2cc(F)c(N)c(O[C@H](COC)C(F)(F)F)c2)[C@@H]1O)c1cccc(C(C)(C)C)c1 and COC[C@@H](Oc1cc(C[C@@H]2C[S@@+]([O-])C[C@H](NCc3cccc(C(C)(C)C)c3)[C@H]2O)cc(F)c1N)C(F)(F)F are within 1.5-fold of each other in microsomal CLint: 600 µL/min/mg for the first, 500 µL/min/mg for the second.

COC[C@@H](Oc1cc(C[C@@H]2C[S@@+]([O-])C[C@H](N[C@H](C)c3cccc(C(C)(C)C)c3)[C@H]2O)cc(F)c1N)C(F)(F)F gave a microsomal CLint of 600 µL/min/mg.

system: not listed separately; experiment: Lipophilicity, log P of the compound; type: physicochemical; details: octanol/water

[2H]C([2H])(N[C@H]1C[S@+]([O-])C[C@@H](Cc2cc(F)c(N)c(O[C@H](COC)C(F)(F)F)c2)[C@@H]1O)c1cccc(C(C)C)c1 and COC[C@@H](Oc1cc(C[C@@H]2C[S@@+]([O-])C[C@H](NCc3cccc(C(C)C)c3)[C@H]2O)cc(F)c1N)C(F)(F)F are the same in logP: 3.7 for the first, 3.7 for the second.

Molecule COC[C@@H](Oc1cc(C[C@@H]2C[S@@+]([O-])C[C@H](NCc3cccc(C(C)(C)C)c3)[C@H]2O)cc(F)c1N)C(F)(F)F has a logP of 3.9.

system: not listed separately; experiment: Apparent permeability of the compound in MDCK cells expressing human MDR1; type: ADME, cell-based, Canis lupus familiaris; details: dog
Summary of the method: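 Apparent permeability (Papp, […]) measured across MDR1-MDCK cell monolayers transfected with human MDR1.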

[2H]C([2H])(N[C@H]1C[S@+]([O-])C[C@@H](Cc2cc(F)c(N)c(O[C@H](COC)C(F)(F)F)c2)[C@@H]1O)c1cccc(C(C)(C)C)c1 and COC[C@@H](Oc1cc(C[C@@H]2C[S@@+]([O-])C[C@H](NCc3cccc(C(C)(C)C)c3)[C@H]2O)cc(F)c1N)C(F)(F)F are within 1.5-fold of each other in Papp: 19 ×10⁻⁶ cm/s for the first, 18 ×10⁻⁶ cm/s for the second.

COC[C@@H](Oc1cc(C[C@@H]2C[S@@+]([O-])C[C@H](N[C@H](C)c3cccc(C(C)(C)C)c3)[C@H]2O)cc(F)c1N)C(F)(F)F and COC[C@@H](Oc1cc(C[C@@H]2C[S@@+]([O-])C[C@H](NCc3cccc(C(C)C)c3)[C@H]2O)cc(F)c1N)C(F)(F)F are within 1.5-fold of each other in Papp: 17 ×10⁻⁶ cm/s for the first, 20 ×10⁻⁶ cm/s for the second.
